Compounds with a hit are over-represented: about 2% of the library has one in this group of screens.
SUMO1-SIM PPI – SUMO1-SIM interaction modulation | actives 0.33% (n = 360,000) | P63165 | inhibition, % at 20 µM | SUMO1 binding to a labelled peptide, TR-FRET, 1 h | AID 602429; in the data active means inhibition above about 37%
LMPTP inh – blocks human LMPTP phosphatase. P24666. recombinant LMPTP-A, OMFP fluorogenic substrate, fluorescence intensity. inhibition, % at 20 µM. actives 0.22% (n = 360,000);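 active means compounds that cut the enzyme signal by at least half of the control window in the single-dose screen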
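Assay system: LMPTP-A, protein tyrosine phosphatase of low molecular weight / Medium: pH 6.0 Bis-Tris buffer with DTT and Triton X-100 / Schedule: 50 min enzyme reaction at room temperature, protected from light / Measured by: endpoint fluorescence intensity from OMFP dephosphorylation / Read-out basis: % inhibition relative to no-enzyme and uninhibited control wells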
DNMT1 block – DNMT1 (human) enzyme inhibition; P26358; inhibition (reported as % activation of signal), % at 10 µM; AID 588458; actives 0.83% (n = 360,000); DNMT1 molecular beacon, Hinp1I cleavage, fluorescence
Target sequence (P26358 504-1616 limits assumed): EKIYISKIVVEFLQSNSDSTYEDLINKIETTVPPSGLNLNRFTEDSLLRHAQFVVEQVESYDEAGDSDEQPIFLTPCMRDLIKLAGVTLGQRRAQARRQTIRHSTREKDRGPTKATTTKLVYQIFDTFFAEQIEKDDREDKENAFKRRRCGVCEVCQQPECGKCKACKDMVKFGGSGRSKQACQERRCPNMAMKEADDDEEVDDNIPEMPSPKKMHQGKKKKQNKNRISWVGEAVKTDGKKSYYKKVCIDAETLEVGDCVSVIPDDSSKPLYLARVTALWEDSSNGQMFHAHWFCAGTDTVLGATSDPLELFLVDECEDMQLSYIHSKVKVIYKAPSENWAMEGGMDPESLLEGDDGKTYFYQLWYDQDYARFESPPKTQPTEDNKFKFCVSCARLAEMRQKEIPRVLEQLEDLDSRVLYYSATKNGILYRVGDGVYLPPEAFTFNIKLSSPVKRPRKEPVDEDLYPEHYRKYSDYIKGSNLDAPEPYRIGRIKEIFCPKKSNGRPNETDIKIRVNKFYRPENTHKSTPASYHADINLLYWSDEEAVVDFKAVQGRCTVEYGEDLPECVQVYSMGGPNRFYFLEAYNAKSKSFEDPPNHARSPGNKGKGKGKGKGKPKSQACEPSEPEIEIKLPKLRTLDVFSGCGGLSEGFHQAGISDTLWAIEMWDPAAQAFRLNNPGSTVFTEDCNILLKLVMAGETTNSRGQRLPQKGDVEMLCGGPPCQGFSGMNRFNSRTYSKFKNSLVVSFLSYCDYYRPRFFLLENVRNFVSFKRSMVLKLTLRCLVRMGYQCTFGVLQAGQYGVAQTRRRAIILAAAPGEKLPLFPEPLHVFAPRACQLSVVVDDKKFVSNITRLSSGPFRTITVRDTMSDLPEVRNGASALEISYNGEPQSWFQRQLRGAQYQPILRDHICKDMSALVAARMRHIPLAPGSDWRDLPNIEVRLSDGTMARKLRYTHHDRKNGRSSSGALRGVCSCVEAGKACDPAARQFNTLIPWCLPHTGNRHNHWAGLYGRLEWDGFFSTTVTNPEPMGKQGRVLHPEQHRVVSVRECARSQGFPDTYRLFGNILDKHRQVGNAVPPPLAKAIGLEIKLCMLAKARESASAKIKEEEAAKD
Scp-1 inhibitor – blocks human Scp-1 phosphatase activity; Q9GZU7; Recombinant Scp1, phosphopeptide, malachite green phosphate absorbance; inhibition, % at 20 µM; actives 0.88% (n = 340,000); AID 493091;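 active means inhibition above about 50% at 20 µM, limit read from the data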
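Test system: SCP-1 phosphatase catalytic domain, residues 76-261 | Compound dosing: One concentration, 20 µM, with 1.0% DMSO | Schedule: 45 min room-temperature reaction, 5 min colour, 30 min stabiliser | Detection: Absorbance at 630 nm | Read-out basis: % inhibition of SCP-1 phosphate liberation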
CSN deneddyl inh – inhibitors of human CSN-mediated cullin deneddylation. AID 651999. actives 0.38% (n = 360,000). Purified CSN, SCF-Nedd8-OG deneddylation, fluorescence polarization. inhibition, % at 12.5 µM. Q92905;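 active means pattern-corrected inhibition above about 35%, with an unprinted fluorescence ratio check between 0.5 and 1.5, limit read from the data, passing the limit was not always enough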
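Assay system: purified human Csn5 enzyme expressed in HEK293T cells; measure: % inhibition; also added: SCFSkp2-Nedd8OG substrate at 10 nM final; technique: fluorescence polarization; times: reaction 90 min, room temperature; medium: Tris buffer pH 7.5, NaCl, DTT, Tween-20, trehalose, ovalbumin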
STEP inh – blocks human striatal-enriched tyrosine phosphatase. P54829. recombinant STEP, OMFP fluorogenic substrate, fluorescence. inhibition, % at 20 µM. actives 0.25% (n = 360,000). AID 588621;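 active means inhibition at 20 µM, scaled per plate between control wells, above about 37%, limit read from the data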
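System: STEP (striatal-enriched tyrosine phosphatase) enzyme, cell-free; medium: Bis-Tris pH 6.0 buffer with DTT, detergent; dosing: 20 µM, 1% DMSO; times: reaction 20 min, ambient temperature; detection: fluorescence, 480/540 nm; read-out basis: normalized % inhibition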
STEP conf – STEP (human) phosphatase inhibition, single concentration confirmation. shares compounds with STEP inh. actives 32% (n = 520). inhibition, % at 20 µM. recombinant STEP, OMFP fluorogenic substrate, fluorescence; call rule not given here
CSN5 deneddyl – Csn5 (human) deneddylation inhibition, single-concentration validation; actives 62% (n = 540); Csn5 deneddylation of SCF-Nedd8OG, fluorescence polarization, 90 min; shares compounds with CSN deneddyl inh; inhibition, % at 16.6 µM
MMP2 cntr CSN – MMP-2 (human) inhibition, counter-screen for CSN hits; actives 33% (n = 540); shares compounds with CSN deneddyl inh; recombinant MMP-2, FRET substrate fluorescence, 60 min; inhibition, % at 16.6 µM;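 active means corrected plate-normalized z-score of 5 or more, or -5 or less, or inhibition of 15% or more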
Thrombin counter – thrombin (bovine) inhibition, counter-screen for CSN hits; shares compounds with CSN deneddyl inh; bovine thrombin cleavage of Ub4-pepOG, fluorescence polarization; inhibition, % at 16.6 µM; actives 49% (n = 540); AID 720656;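 active means inhibition at or above a set limit, with a fluorescence interference ratio between 0.5 and a set maximum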
A number is an active result; 0 = inactive; - = not tested or not shown; + = active, no number. Unless noted, no stated cut-off is given here; in the data, active means inhibition above about 50%; inactive means the rest.

SMILES | SUMO1-SIM PPI | LMPTP inh | DNMT1 block | Scp-1 inhibitor | CSN deneddyl inh | STEP inh | CSN5 deneddyl | MMP2 cntr CSN | Thrombin counter | others
COc1cc(N(C)C)ccc1C=c1c2ccccc2n2c1cc(-c1ccccc1)[n+]2C | 0 | 90 | 0 | 0 | 71 | 0 | 0 | 73 | 57
Cc1ccc(CNC(=O)CCc2nnc3ccc(N4CCC5(CC4)OCCO5)nn23)cc1 | 0 | 0 | 0 | 0 | 0 | 0 | - | - | -
CC(=O)Nc1ccc(CN2C(=O)C(C)(C)ON=C2c2ccc(NC(C)=O)cc2)cc1 | 0 | 0 | 0 | - | 0 | 0 | - | - | -
COc1ccc2nc(N3C(=O)/C(=C/c4ccccc4)NC3=S)sc2c1 | 0 | 0 | 0 | 0 | 94.7 | 0 | 91.7 | 0 | 73.6
CCCCn1c(NC(=O)c2ccccc2Cl)c(C#N)c2nc3ccccc3nc21 | 53 | 0 | 76 | 0 | 59 | 0 | 98 | 0 | 0
Nc1cccc2c1C(=O)N(C(=O)/C=C/c1cccc(Br)c1)C2=O | 0 | 0 | 0 | 0 | 41 | 0 | 68 | 0 | 46
O=C(O)c1ccc(N/N=C/c2ccc(-c3cccc(Cl)c3)o2)cc1 | 0 | 0 | 0 | 0 | 0 | 0 | - | - | -
Cc1c(Br)c(=O)oc2c(Br)c(O)c(O)cc12 | 0 | 0 | 0 | 0 | 40 | 0 | - | 0 | 29
Cc1cc(C(F)(F)F)nc(CCNC(=O)C2CCC(=O)N(Cc3cccc(F)c3)C2)n1 (stereo not drawn) | 0 | 0 | 0 | 0 | 0 | 0 | - | - | -
CCN1C(=O)[C@H]2[C@H]3CN=C(SCc4ccccc4)N3[C@@](Cc3ccccc3)(C(=O)OC)[C@H]2C1=O | 0 | 0 | 0 | 0 | 0 | 0 | - | - | -
CCOc1ccc(C(=O)Nc2cc(-c3nc4ccccc4[nH]3)ccc2Cl)cc1[N+](=O)[O-] | 0 | 0 | 0 | 0 | 111 | 54 | - | 0 | 0 | STEP conf=47
O=C1C(=O)c2cccnc2-c2ncccc21 | 0 | 56 | 112 | - | 59 | 0 | 0 | 0 | 0
CCOC(=O)c1nc(C)n(-c2cc(OC)c(Cl)cc2Cl)n1 | 0 | 0 | 0 | 0 | 0 | 0 | - | - | -
CCOc1ccccc1N1CCN(CC(=O)Nc2nccs2)CC1 | 0 | 0 | 0 | - | 0 | 0 | - | - | -
CC1(C(=O)NCc2cccc3ccccc23)CCN1Cc1cc2ccccc2o1 (stereo not drawn) | 0 | 0 | 0 | - | 0 | 0 | - | - | -
COCc1nnc(NC(=O)C2CC(=O)N(CCc3ccc(F)cc3)C2)s1 (stereo not drawn) | 0 | 0 | 0 | 0 | 0 | 0 | - | - | -
Cc1ccc(S(=O)(=O)N2CCOCC2)cc1C(=O)N1CCN(S(=O)(=O)c2ccccc2F)CC1 | 0 | 0 | 0 | 0 | 0 | 0 | - | - | -
CCN1C(=O)/C(=C\C=C2/C=CC=CN2CC)SC1=S | 0 | 0 | 0 | 0 | 53 | 0 | 61 | 23 | 63
COc1cc(/C=C2\C(=N)N3N=C(S(C)(=O)=O)SC3=NC2=O)cc(OC)c1OCCOc1ccc(C)cc1 | 0 | 0 | 0 | 0 | 0 | 0 | - | - | -
CC(C)c1nc2sc3c(=O)[nH]cnc3c2c2c1CCC2 | 0 | 0 | 0 | 0 | 0 | 0 | - | - | -
COc1cc(N2CCCC2)c(OC)cc1/C=C(/C#N)c1ccc(Br)cc1 | 0 | 0 | 0 | 0 | 60.0 | 0 | 90.0 | 0 | 22.1
COc1ccc(Br)cc1/C=c1\sc2nc(-c3ccco3)nn2c1=O | 0 | 0 | 106 | 88 | 41 | 0 | 70 | 0 | 0
CCC/C(C#Cc1ccc(N(C)C)cc1)=C1/c2ccccc2C(=O)N1c1ccccc1 | 0 | 0 | 0 | 57 | 53 | 0 | + | -59 | 0
COc1cc(Cl)cc(/C=N\NC(=O)c2ccc3c(c2)OCO3)c1O | 0 | 0 | 0 | - | 99 | 52 | 0 | 23 | 0 | STEP conf=84

Source: PubChem BioAssay (Sanford-Burnham Center for Chemical Genomics)
